Screening results from PubChem.
PP1 counter = blocks human PP1-alpha phosphatase, a PP5 counter-screen; P62136; purified PP1alpha, OMFP fluorescence; inhibition, % at 6.7 µM; actives 0.9% (n = 320,000);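 active means inhibition above the mean inhibition of all tested compounds plus 3 SD, computed separately for each screening campaign, cut at about 15% in these data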
TPT1 inhibitor = blocks Candida albicans tRNA 2'-phosphotransferase. recombinant caTPT1, FP RNA substrate dephosphorylation. inhibition, % at 5 µM. actives 0.81% (n = 300,000);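 active means inhibition above the mean of all tested compounds plus 3 SD, set per screening campaign, cut at about 24% in these data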
NadD inh = blocks S. aureus nicotinate mononucleotide adenylyltransferase. purified NadD enzyme, colorimetric absorbance read-out. inhibition, % at 20 µM. actives 0.78% (n = 360,000). AID 602399; in the data active means inhibition above about 26%
HNF4A DNA FP = change in binding of human HNF4 alpha to DNA. HNF4a-FITC DNA binding, fluorescence polarization, 1 h. activity change, % at 10 µM. AID 1224865. actives 0.3% (n = 360,000). P41235; in the data active means activity change above about 30%, passing the limit was not always enough
Rpn11 inh = inhibitors of human proteasome Rpn11 | O00487 | human 26S proteasome, Ub4-pepOG fluorescence polarization; 20S core pre-blocked with epoxomicin | inhibition, % at 20 µM | actives 0.59% (n = 360,000);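 active means inhibition at 20 µM, scaled to each plate's controls, above about 33%, limit read from the data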
Target sequence (O00487 whole entry, looked up): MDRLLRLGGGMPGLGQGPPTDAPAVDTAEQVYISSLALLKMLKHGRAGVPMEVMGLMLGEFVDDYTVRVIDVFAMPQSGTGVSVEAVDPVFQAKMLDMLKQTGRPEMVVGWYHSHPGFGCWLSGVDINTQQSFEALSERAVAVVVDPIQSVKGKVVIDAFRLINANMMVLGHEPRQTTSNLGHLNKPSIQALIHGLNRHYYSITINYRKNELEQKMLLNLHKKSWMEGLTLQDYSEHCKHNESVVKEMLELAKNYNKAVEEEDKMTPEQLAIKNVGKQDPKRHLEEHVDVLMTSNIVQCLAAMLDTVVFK
CSN deneddyl inh = CSN deneddylation inhibition; Q92905; actives 0.38% (n = 360,000); Purified CSN, SCF-Nedd8-OG deneddylation, fluorescence polarization; inhibition, % at 12.5 µM;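 active means pattern-corrected inhibition above about 35%, with an unprinted fluorescence ratio check between 0.5 and 1.5, limit read from the data, passing the limit was not always enough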
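Material: purified human Csn5 enzyme expressed in HEK293T cells / Medium: Tris buffer pH 7.5, NaCl, DTT, Tween-20, trehalose, ovalbumin / Compound dosing: 12.5 µM single point / Schedule: 90 min incubation of compound, enzyme and substrate at room temperature / Signal: fluorescence polarization of the substrate / Control set: no-enzyme wells high, enzyme-with-substrate wells low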
caTPT1 confirm = confirmation of Candida albicans TPT1 inhibitors; shares compounds with TPT1 inhibitor; recombinant caTPT1, fluorescence polarization, RNase T1 coupled; inhibition, % at 5 µM; actives 74% (n = 2,400); AID 2149;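 active means inhibition above the primary screen limit, the mean inhibition of all tested compounds plus 3 SD, cut at about 25% in these data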
RNase T1 inh = RNase T1 inhibition in TPT1 counter-screen | shares compounds with TPT1 inhibitor | RNase T1 cleavage, fluorescence polarization, 1536-well | inhibition, % at 5 µM | actives 83% (n = 2,400);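 active means inhibition above the solvent-only control well mean plus 3 SD, limit set per screening run, cut at about 23% in these data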;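 further: inhibitors block cleavage so intact labeled substrate keeps polarization high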
Target sequence (P00651 whole entry, looked up): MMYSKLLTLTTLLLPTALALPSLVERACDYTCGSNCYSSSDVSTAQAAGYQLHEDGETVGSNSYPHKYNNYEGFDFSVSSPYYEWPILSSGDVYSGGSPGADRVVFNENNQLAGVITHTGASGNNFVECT
Each line names hits and unclear results; the compound was inactive in the other large screens (follow-up assays come after a bar, where shown). In the library only some 2.7% were active in any assay of this set; here they are far more common.

COC(=O)C(C(=O)OC)c1ccccc1NC(=O)OCc1ccccc1	none (no result: PP1 counter, TPT1 inhibitor, NadD inh, Rpn11 inh)
COc1ccc(/C=N\Nc2ccccn2)c(OC)c1	none (no result: PP1 counter, TPT1 inhibitor)
Cc1ccc2nc(/C(C#N)=C\c3ccc(N4CCOCC4)o3)[nH]c2c1	TPT1 inhibitor 139 (not shown: Rpn11 inh) | caTPT1 confirm 149 | RNase T1 inh 136
O=C1C(O)CCN1Cc1ccccc1 (centres undefined)	none (no result: PP1 counter, TPT1 inhibitor)
O=C1NC(=Nc2ccccc2Cl)S/C1=C\c1cc([N+](=O)[O-])ccc1O	TPT1 inhibitor 88, HNF4A DNA FP 76 (not shown: Rpn11 inh) | caTPT1 confirm 99 | RNase T1 inh 99
CCn1c(O)c(/C=N/N=C2CCCCC2)c2cc(C3=NNC(=O)CC3)ccc21	TPT1 inhibitor 37 | caTPT1 confirm inactive | RNase T1 inh 36
O=C1/C(=C/c2ccc(Br)cc2)Oc2cc(O)ccc21	TPT1 inhibitor 63 | caTPT1 confirm 77 | RNase T1 inh 79
CCCN(CC(=O)Nc1ccccc1C)C(=O)c1nn(CC)c(=O)c2ccccc12	none (no result: TPT1 inhibitor)
COc1cccc(N=C2NC(=O)/C(=C/c3cc([N+](=O)[O-])ccc3O)S2)c1	TPT1 inhibitor 51, HNF4A DNA FP 76 (not shown: Rpn11 inh) | caTPT1 confirm 64 | RNase T1 inh 70
O=C(O)C1Nc2c(C(=O)N3CCOCC3)cccc2C2C=CCC12 (centres undefined)	CSN deneddyl inh 35.3
c1ccc(-n2cnnc2SCc2nc3ccccc3s2)cc1	TPT1 inhibitor 33 | caTPT1 confirm 49 | RNase T1 inh 61
CCOc1ccc(N2CC(C(=O)Nc3nnc(Cc4ccc(OC)cc4)s3)CC2=O)cc1 (centres undefined)	PP1 counter 16
COc1c(N2CCN[C@H](C)C2)c(F)cc2c(=O)c(C(=O)O)cn(C3CC3)c12	none (no result: NadD inh, HNF4A DNA FP, Rpn11 inh, CSN deneddyl inh)
COc1ccc(-c2oc(=O)c3cc(OC)c(OC)cc3c2C#C[C@]2(O)CC[C@H]3[C@@H]4CCc5cc(OC)ccc5[C@H]4CC[C@@]32C)cc1	none (no result: PP1 counter, TPT1 inhibitor)
CCOC(=O)C1=CCC(c2ccccc2)N(S(=O)(=O)c2ccccc2[N+](=O)[O-])C1 (centres undefined)	none (no result: PP1 counter, TPT1 inhibitor)
CN(C)c1ccc(/C=C2\N=C(c3ccc(Cl)c([N+](=O)[O-])c3)NC2=O)cc1	TPT1 inhibitor 53 | caTPT1 confirm 86 | RNase T1 inh 94
CN(C)CCC1CCN(c2cc(C#N)c(C#N)cc2[N+](=O)[O-])CC1	TPT1 inhibitor 119 | caTPT1 confirm inactive | RNase T1 inh inactive
O=[N+]([O-])c1ccc(N/N=C/c2cccc(O)c2O)cc1	TPT1 inhibitor 51 | caTPT1 confirm 60 | RNase T1 inh 74
COc1ccc(CNC(=O)C2Cc3c(-c4ccc5c(c4)OCO5)ccnc3O2)cc1OC (centres undefined)	none (no result: PP1 counter, TPT1 inhibitor)
COc1cc2c3nnc(-c4ccc(F)cc4)c-3cn(Cc3cccc(C)c3)c2cc1OC	none
CN(C)c1ccc(/C=C2\SC(=O)N(CC(O)Cn3c4ccccc4c4ccccc43)C2=O)cc1 (centres undefined)	TPT1 inhibitor 76, NadD inh 33 | caTPT1 confirm 52 | RNase T1 inh 72
CCOc1ccc(NC(=O)CN(C)C(=O)c2ccc(OCC(=O)N3CCOCC3)c(OC)c2)cc1OCC	none (no result: PP1 counter, TPT1 inhibitor)
Cc1ccc(Nc2c([N+](=O)[O-])ccc3nonc23)c(C)c1	none
CC(C)CN(C(=O)c1cccc(S(=O)(=O)N2CCN(Cc3ccccc3)CC2)c1)C1CCS(=O)(=O)C1 (centres undefined)	none
O=C1CCC(=O)N1c1ccc(-c2nc3ccccc3s2)cc1	TPT1 inhibitor 52 | caTPT1 confirm inactive | RNase T1 inh inactive
COc1ccc(CC(=O)OCC(=O)N2CCc3ccccc32)cc1OC	none (no result: TPT1 inhibitor)
CCn1c(C)c(C2=CCN(S(=O)(=O)c3ccccc3)CC2)c2ccccc21	TPT1 inhibitor 28 | caTPT1 confirm inactive | RNase T1 inh 29
Cc1cc(=O)oc(C)c1C(=O)Nc1ccc2ncccc2c1	TPT1 inhibitor 25 | caTPT1 confirm 35 | RNase T1 inh 45
CN(C)c1ccc(/C=C2/SC(=O)N(CCN=C3NS(=O)(=O)c4ccccc43)C2=O)cc1	TPT1 inhibitor 33 | caTPT1 confirm 28 | RNase T1 inh 38
O=C(Oc1ccccc1)c1ccc(-n2cnnn2)cc1	none
COc1cccc(C(=O)NC2CC3CCCC(C2)N3CC(=O)Nc2ccc(N(C)C)cc2)c1 (centres undefined)	none
COc1ccc(C(CCN2CCN(c3ccccc3)CC2)c2c(OC)cc(OC)c3c(-c4ccccc4)cc(=O)oc23)cc1 (centres undefined)	none
CNC(=O)c1sc(N2N=C3/C(=C\c4ccccc4)CCCC3C2c2ccccc2)nc1C (centres undefined)	none (no result: PP1 counter, TPT1 inhibitor)
COc1cc2nc(N3CCN(C(=O)[C@H]4COc5ccccc5O4)CC3)nc(N)c2cc1OC	none
CN(C)S(=O)(=O)c1cccc(NC(=O)c2cccc(N3C(=O)CCC3=O)c2)c1	none (no result: PP1 counter, TPT1 inhibitor)
COc1cc(/C=C(\C#N)c2nn(CCO)c(N)c2C#N)cc(OC)c1OC	none
O=C(NCCN1C(=O)S/C(=C\c2ccc(Cl)c([N+](=O)[O-])c2)C1=O)C1=COCCO1	none
Cc1ccc(NC(=S)NC2CCN(Cc3ccccc3)CC2)cc1	none
CN1C(=O)C(N=Nc2ccccc2C(=O)O)N(C)C1=S (centres undefined)	TPT1 inhibitor 41 | caTPT1 confirm 41 | RNase T1 inh 61
COc1cc(/C=C(\C#N)c2ccccn2)cc(OC)c1O	TPT1 inhibitor 56 (not shown: Rpn11 inh) | caTPT1 confirm 72 | RNase T1 inh 76
CC(=O)NC(Cc1cccc(F)c1)C(=O)NC1CCN(C(=O)Nc2ccc(C)cc2)CC1 (centres undefined)	TPT1 inhibitor 24 | caTPT1 confirm inactive | RNase T1 inh inactive
O=C1Nc2ccccc2Oc2cc([N+](=O)[O-])cc(Oc3ccccc3)c21	TPT1 inhibitor 27, CSN deneddyl inh 36 (not shown: Rpn11 inh) | caTPT1 confirm 46 | RNase T1 inh 59
Cc1cc(=O)oc(C)c1C(=O)Nc1ccc2nsnc2c1	none
Cc1cc(NC(=O)/C(C#N)=C\c2ccc(-c3ccc(SC(F)F)cc3)o2)n(-c2ccccc2)n1	CSN deneddyl inh 81.1 (not shown: PP1 counter, TPT1 inhibitor, Rpn11 inh)
Cc1nn(-c2ncc(C(F)(F)F)cc2Cl)c(=O)n1-c1c(F)cccc1F	TPT1 inhibitor 32 | caTPT1 confirm inactive | RNase T1 inh inactive
O=C(NCc1ccccc1)c1cc(S(=O)(=O)N2CCOCC2)ccc1F	TPT1 inhibitor 48 | caTPT1 confirm 40 | RNase T1 inh 52
COc1cc(OC)c(CN2CCc3c([nH]c4ccccc34)C2)cc1Br	TPT1 inhibitor 48, HNF4A DNA FP 52, CSN deneddyl inh 43 (not shown: Rpn11 inh) | caTPT1 confirm inactive | RNase T1 inh inactive
